According to ChEMBL document CHEMBL2375316, “Neocosmospora sp.-derived resorcylic acid lactones with in vitro binding affinity for human opioid and cannabinoid receptors” (J Nat Prod, 2013):

Legend:
[1] = biological target: T1, Delta-type opioid receptor (Homo sapiens, UniProt P41143); experiment: Displacement of [3H]-enkephalin from human delta opioid receptor transfected in CHOK1 cells after 60 mins; assay type: cell-based, CHO-K1
[2] = biological target: Cannabinoid receptor 2 (Homo sapiens) (UniProt P34972); experiment: Displacement of [3H]-CP55940 from human recombinant CB2 receptor transfected in HEK293 cells at 10 uM after 90 mins relative to control; assay type: cell-based
[3] = biological target: Mu-type opioid receptor (Homo sapiens) (UniProt P35372); conditions: CHO-K1, at 10 µM
[4] = biological target: Kappa-type opioid receptor (Homo sapiens) (UniProt P41145); conditions: CHO-K1, at 10 µM
[5] = biological target: T1, Delta-type opioid receptor; experiment: Agonist activity at human delta opioid receptor transfected in CHOK1 cells after 60 mins by [35S]GTPgammaS binding assay
[6] = biological target: T1, Delta-type opioid receptor; experiment: Displacement of [3H]-enkephalin from human delta opioid receptor transfected in CHOK1 cells at 10 uM after 60 mins relative to control; assay type: cell-based; conditions: CHO-K1
[7] = biological target: T1, Delta-type opioid receptor; experiment: Agonist activity at human delta opioid receptor transfected in CHOK1 cells after 60 mins by [35S]GTPgammaS binding assay relative to control; assay type: functional, cell-based; conditions: CHO-K1
Method in brief: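 [35S]GTPγS functional assay on membranes from CHO-K1 cells stably expressing δ-opioid receptor; diluted compound incubated with membrane at predetermined protein level plus 0.05 nM [35S]GTPγS, 60 min at room temperature. Terminated by vacuum filtration through GF/C filters, 10 washes 50 mM Tris-HCl pH 7.4, scintillation counting. Basal binding defined as binding with GTPγS buffers.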

[8] = biological target: Cannabinoid receptor 1 (Homo sapiens) (UniProt P21554); experiment: Displacement of [3H]-CP55940 from human recombinant CB1 receptor transfected in HEK293 cells at 10 uM after 90 mins relative to control; assay type: cell-based
Chain of Cannabinoid receptor 1 (Homo sapiens) (P21554 whole entry): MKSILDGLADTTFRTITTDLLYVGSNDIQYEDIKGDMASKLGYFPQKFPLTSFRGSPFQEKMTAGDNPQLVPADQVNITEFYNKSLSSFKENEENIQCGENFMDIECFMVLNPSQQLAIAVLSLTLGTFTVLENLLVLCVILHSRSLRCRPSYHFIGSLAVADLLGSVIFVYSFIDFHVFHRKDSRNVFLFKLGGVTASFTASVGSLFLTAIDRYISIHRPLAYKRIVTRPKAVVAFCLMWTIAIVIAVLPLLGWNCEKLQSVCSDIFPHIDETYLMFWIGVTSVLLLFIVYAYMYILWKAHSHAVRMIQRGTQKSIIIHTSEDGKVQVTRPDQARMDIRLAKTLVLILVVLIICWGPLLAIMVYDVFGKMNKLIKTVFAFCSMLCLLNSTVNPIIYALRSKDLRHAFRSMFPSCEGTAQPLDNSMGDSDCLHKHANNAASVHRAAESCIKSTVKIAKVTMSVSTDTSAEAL

T1 sequence (P41143 whole entry): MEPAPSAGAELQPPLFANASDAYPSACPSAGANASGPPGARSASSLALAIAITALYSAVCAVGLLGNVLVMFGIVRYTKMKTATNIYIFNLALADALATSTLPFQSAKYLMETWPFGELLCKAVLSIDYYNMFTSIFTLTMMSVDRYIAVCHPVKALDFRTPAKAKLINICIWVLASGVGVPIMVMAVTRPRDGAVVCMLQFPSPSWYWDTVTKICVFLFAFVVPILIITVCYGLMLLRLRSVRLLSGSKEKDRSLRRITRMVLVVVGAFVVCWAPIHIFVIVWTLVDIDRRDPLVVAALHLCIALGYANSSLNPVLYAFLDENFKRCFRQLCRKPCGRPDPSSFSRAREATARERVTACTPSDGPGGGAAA
Chain of Kappa-type opioid receptor (Homo sapiens) (P41145 whole entry): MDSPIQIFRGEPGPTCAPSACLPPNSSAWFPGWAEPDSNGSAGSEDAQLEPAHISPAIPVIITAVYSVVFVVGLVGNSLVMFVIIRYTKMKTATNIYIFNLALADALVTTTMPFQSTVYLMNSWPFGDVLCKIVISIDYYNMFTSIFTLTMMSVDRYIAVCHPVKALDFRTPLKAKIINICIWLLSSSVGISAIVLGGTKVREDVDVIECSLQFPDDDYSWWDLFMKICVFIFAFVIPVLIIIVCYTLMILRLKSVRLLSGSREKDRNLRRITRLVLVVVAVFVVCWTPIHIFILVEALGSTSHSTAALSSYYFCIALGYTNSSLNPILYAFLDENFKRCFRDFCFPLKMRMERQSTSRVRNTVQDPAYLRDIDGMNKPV
Chain of Cannabinoid receptor 2 (Homo sapiens) (P34972 whole entry): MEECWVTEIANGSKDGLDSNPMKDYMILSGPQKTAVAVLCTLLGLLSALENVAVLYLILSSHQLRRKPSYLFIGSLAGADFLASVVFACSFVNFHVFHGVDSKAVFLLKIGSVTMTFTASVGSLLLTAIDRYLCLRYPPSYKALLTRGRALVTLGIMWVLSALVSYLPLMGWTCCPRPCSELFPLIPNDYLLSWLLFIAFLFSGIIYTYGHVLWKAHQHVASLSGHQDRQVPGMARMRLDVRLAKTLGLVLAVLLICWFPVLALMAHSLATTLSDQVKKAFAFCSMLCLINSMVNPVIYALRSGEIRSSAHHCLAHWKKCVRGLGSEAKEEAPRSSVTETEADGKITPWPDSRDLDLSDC
Chain of Mu-type opioid receptor (Homo sapiens) (P35372 whole entry): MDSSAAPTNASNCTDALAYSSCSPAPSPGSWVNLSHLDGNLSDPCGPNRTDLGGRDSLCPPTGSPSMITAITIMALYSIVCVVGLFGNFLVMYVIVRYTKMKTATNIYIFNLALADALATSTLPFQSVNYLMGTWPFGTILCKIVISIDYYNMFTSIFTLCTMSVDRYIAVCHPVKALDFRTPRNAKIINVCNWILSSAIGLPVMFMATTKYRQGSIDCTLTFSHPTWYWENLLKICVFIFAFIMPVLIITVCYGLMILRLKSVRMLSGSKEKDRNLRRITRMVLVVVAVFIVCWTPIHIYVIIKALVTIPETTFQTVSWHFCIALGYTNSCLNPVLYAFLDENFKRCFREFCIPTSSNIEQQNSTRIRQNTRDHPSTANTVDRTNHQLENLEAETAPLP

| Compound | IC50 [1] | Ki [1] | inhibition [2] | inhibition [3] | inhibition [4] | EC50 [5] | inhibition [6] | Emax [7] | inhibition [8] |
| --- | --- | --- | --- | --- | --- | --- | --- | --- | --- |
| COc1cc(O)c2c(c1)CC(=O)CCCC(=O)CCC[C@@H](C)OC2=O | 14.6 µM | 7.31 µM | 46.3% | 24% | 32.7% | 0.239 µM | 54.9% | 2400% |  |
| COc1cc(O)c2c(c1)CC(=O)CCCC/C=C/C[C@@H](C)OC2=O |  |  | 44.5% | 22.4% | 11.4% |  | 44.7% |  |  |
| CCCCCCC(C)(C)c1ccc([C@@H]2C[C@H](O)CC[C@H]2CCCO)c(O)c1 |  |  | 90.3% |  |  |  |  |  | 88.8% |
| C[C@@H]1C/C=C/CCCCC(=O)Cc2cc(O)cc(O)c2C(=O)O1 |  |  |  | 8.7% | 24.7% |  | 45.7% |  |  |
| C[C@@H]1C[C@H]2O[C@@H]2/C=C\C=C\C(=O)Cc2c(Cl)c(O)cc(O)c2C(=O)O1 |  |  | 13% | 84.9% |  |  |  |  | 30.7% |
| C[C@@H]1CCCC(=O)CCCC(=O)Cc2cc(O)cc(O)c2C(=O)O1 |  |  | 27.7% | 41.3% | 8.1% |  |  |  | 47.4% |
